# Assay results as given in ChEMBL document CHEMBL2157969, “Chalcone inhibitors of the NorA efflux pump in Staphylococcus aureus whole cells and enriched everted membrane vesicles” (Bioorg Med Chem, 2012).
# Calls of active or inactive are those of the source. The calls are words filed in the database; no cut-off is given here.
# How the values were obtained:
# [1] = molecular target: T1, Quinolone resistance protein NorA (Staphylococcus aureus) (UniProt P0A0J7); assay: Inhibition of norA-mediated ethidium bromide efflux in methicillin-resistant Staphylococcus aureus SA-1199B at 10 ug/ml by spectrofluorometric analysis
# T1 sequence (whole entry): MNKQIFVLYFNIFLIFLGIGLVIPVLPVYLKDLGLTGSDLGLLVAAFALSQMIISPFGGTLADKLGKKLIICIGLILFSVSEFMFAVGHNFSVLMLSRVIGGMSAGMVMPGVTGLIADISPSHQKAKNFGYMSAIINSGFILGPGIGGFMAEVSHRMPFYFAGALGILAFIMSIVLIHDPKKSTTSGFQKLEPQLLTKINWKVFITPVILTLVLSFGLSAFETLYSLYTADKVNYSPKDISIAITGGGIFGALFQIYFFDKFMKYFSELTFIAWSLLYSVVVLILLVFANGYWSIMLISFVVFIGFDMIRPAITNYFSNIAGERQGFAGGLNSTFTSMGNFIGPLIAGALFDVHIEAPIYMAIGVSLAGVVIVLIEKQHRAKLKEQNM
# Outline: (§1)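 Ethidium bromide efflux from S. aureus cells in MHB II, compounds dissolved in DMSO. Reserpine 20 µg/mL as positive control and 1% DMSO as negative control; background taken from a resuspended pellet in clean medium. Fluorescence read at ex 530/em 600 nm in duplicate; mean given as percent reduction of efflux versus control.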
# Escherichia coli [2] = assay: Inhibition of Hoechst 33342 dye in norA-deficient Escherichia coli DH10B expressing pTrc99A at 2 ug/mL by spectrofluorometer analysis; type: functional, organism-based; conditions: K-12 DH10B
# Outline: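 Everted membrane vesicles were made from overnight E. coli DH10B carrying pTrcHis2C-norA or control pTrc99A. PMSF (0.1 mM final) was added before French press and DNase (0.1 mg/mL final) to the lysate. Vesicles were diluted to 80 µg protein/mL in 50 mM potassium HEPES, 8.5 mM NaCl, 2 mM MgCl2, pH 7.2. Hoechst 33342 was added, then Mg2+-ATP after the signal stabilised (~30 s). Inhibitor was added at 150–160 s. Fluorescence ex 355/em 457 nm over 300 s.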
# Staphylococcus aureus [3] = assay: Antibacterial activity against Staphylococcus aureus SA-1199B overexpressing norA at 0.2 to 25 ug/ml after 20 hrs by microdilution method; type: functional, organism-based
# Outline: (§2)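 Broth microdilution in Mueller Hinton broth II with an inoculum of 5 × 10⁵ cfu/mL, incubated 20 h at 35 °C. MIC is the lowest concentration with no visible growth. Controls were bacteria with DMSO at up to about 1%, and ciprofloxacin. Run to CLSI/EUCAST guidelines in duplicate or more.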
# [4] = molecular target: T1, Quinolone resistance protein NorA (Staphylococcus aureus); assay: Inhibition of norA-mediated ethidium bromide efflux in methicillin-resistant Staphylococcus aureus SA-1199B at 2.5 ug/ml by spectrofluorometric analysis
# Outline: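 Whole-cell efflux assay, strain grown in Mueller Hinton II broth; compounds dissolved in DMSO, 1% DMSO in MHB II as negative control, reserpine as positive control. Background read from a pellet resuspended in clean MHB II. Fluorescence read in duplicate at ex 530 nm / em 600 nm; the mean is reported as percent reduction of efflux versus control.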
# [5] = molecular target: T1, Quinolone resistance protein NorA (Staphylococcus aureus); assay: Inhibition of norA-mediated ethidium bromide efflux in methicillin-resistant Staphylococcus aureus SA-1199B at 20 ug/ml by spectrofluorometric analysis; outline: as §1
# [6] = molecular target: T1, Quinolone resistance protein NorA (Staphylococcus aureus); assay: Inhibition of norA in Staphylococcus aureus ATCC […] assessed as fold reduction in ciprofloxacin MIC at 25 ug/mL by checkerboard assay
# [7] = molecular target: T1, Quinolone resistance protein NorA (Staphylococcus aureus); assay: Inhibition of norA in Staphylococcus aureus SA-1199B overexpressing norA assessed as fold reduction in ciprofloxacin MIC at 25 ug/mL by checkerboard assay
# [8] = molecular target: T2, Quinolone resistance protein NorA (Staphylococcus aureus, UniProt P0A0J7); assay: Inhibition of norA-mediated ethidium bromide efflux in methicillin-resistant Staphylococcus aureus SA-1199B by spectrofluorometric analysis; outline: as §1
# T2 sequence (P0A0J7 whole entry): T1 sequence (whole entry)
# [9] = molecular target: T1, Quinolone resistance protein NorA (Staphylococcus aureus); assay: Inhibition of norA-mediated ethidium bromide efflux in methicillin-resistant Staphylococcus aureus SA-1199B at 5 ug/ml by spectrofluorometric analysis; outline: as §1
# Staphylococcus aureus [10] = assay: Antibacterial activity against Staphylococcus aureus ATCC 29213 […] at 0.2 to 25 ug/ml after 20 hrs by microdilution method; type: functional, organism-based; outline: as §2
# Staphylococcus aureus [11] = assay: Antibacterial activity against Staphylococcus aureus ATCC […] at 25 ug/ml after 20 hrs by microdilution method; type: functional, organism-based; outline: as §2
# [12] = molecular target: T1, Quinolone resistance protein NorA (Staphylococcus aureus); conditions: ATCC 29213
# [13] = molecular target: T1, Quinolone resistance protein NorA (Staphylococcus aureus); assay: Inhibition of norA in Staphylococcus aureus SA-1199B overexpressing norA assessed as fold reduction in ciprofloxacin MIC at 3.13 ug/mL by checkerboard assay
# Outline: (§3)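 Checkerboard in MHB with twofold serial dilutions: ciprofloxacin 0.05–12.5 µg/mL against inhibitor 0.2–25 µg/mL. Inoculum 5 × 10⁵ cfu/mL, 20 h at 35 °C, visual MIC read-out. Fold reduction of ciprofloxacin MIC recorded at the inhibitor concentration giving it. FIC index is the sum of both drugs' FICs; ≤0.5 counts as synergy.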
# Staphylococcus aureus [14] = assay: Antibacterial activity against Staphylococcus aureus SA-1199B overexpressing norA at 25 ug/ml after 20 hrs by microdilution method; type: functional, organism-based; outline: as §2
# [15] = molecular target: T1, Quinolone resistance protein NorA (Staphylococcus aureus); assay: Inhibition of norA in Staphylococcus aureus ATCC 29213 assessed as fold reduction in ciprofloxacin MIC at 12.5 ug/mL by checkerboard assay
# [16] = molecular target: T1, Quinolone resistance protein NorA (Staphylococcus aureus); assay: Inhibition of norA in Staphylococcus aureus SA-1199B overexpressing norA assessed as fold reduction in ciprofloxacin MIC at 12.5 ug/mL by checkerboard assay; outline: as §3
# [17] = molecular target: T1, Quinolone resistance protein NorA (Staphylococcus aureus); assay: Inhibition of norA in Staphylococcus aureus SA-1199B overexpressing norA assessed as fold reduction in ciprofloxacin MIC by checkerboard assay
# [18] = molecular target: T1, Quinolone resistance protein NorA (Staphylococcus aureus); conditions: SA-1199B
# Escherichia coli [19] = assay: Inhibition of acridine orange efflux in norA-deficient Escherichia coli DH10B expressing pTrc99A at 2 ug/mL by spectrofluorometer analysis; type: functional, organism-based; conditions: K-12 DH10B
# Outline: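 Proton gradient was read with acridine orange (500 nM final) in NorA-enriched or pTrc99A control everted E. coli DH10B vesicles. Buffer: 50 mM potassium HEPES, 8.5 mM NaCl, 2 mM MgCl2, pH 7.2. Vesicles were energised with Mg2+-ATP. Valinomycin and nigericin dissipated the gradients, and norfloxacin was given at 10 µM. Fluorescence ex 494/em 530 nm.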
# [20] = molecular target: T1, Quinolone resistance protein NorA (Staphylococcus aureus); assay: Inhibition of norA in Staphylococcus aureus SA-1199B overexpressing norA assessed as fold reduction in ciprofloxacin MIC by checkerboard assay; outline: as §3
# [21] = molecular target: T1, Quinolone resistance protein NorA (Staphylococcus aureus); assay: Inhibition of norA in Staphylococcus aureus ATCC 29213 overexpressing norA assessed as fold reduction in ciprofloxacin MIC at 3.13 ug/mL by checkerboard assay; outline: as §3
SMILES,inhibition [1] [%],inhibition (Escherichia coli [2]),Activity (Staphylococcus aureus [3]),inhibition [4] [%],inhibition [5] [%],IC50 [8] [µM],inhibition [9] [%],Activity (Staphylococcus aureus [10]),other results
COc1ccc(/C=C/C(=O)c2ccc(O)cc2)cc1OC,64.3,inactive,inactive,14,87.9,26.5,38.3,inactive,fractional inhibitory concentration index (FICI) [6]: 0.25; fractional inhibitory concentration index (FICI) [7]: 0.25
CN(C)CCOc1ccc(C(=O)/C=C/c2ccc(F)cc2)cc1,,inactive,,,,,,,
C=CCOc1ccc(C(=O)/C=C/c2cccc(OC)c2OC)cc1,,inactive,,,,,,,
CN(C)CCOc1ccc(C(=O)/C=C/c2ccccc2F)cc1,70.3,inactive,inactive,33.7,97,18.1,48.5,inactive,fractional inhibitory concentration index (FICI) [6]: > 1; fractional inhibitory concentration index (FICI) [7]: 0.25
CN(C)CCOc1ccc(C(=O)/C=C/c2ccccc2)cc1,56.9,inactive,inactive,21.8,83.6,28.4,36.1,inactive,fractional inhibitory concentration index (FICI) [6]: > 0.5; fractional inhibitory concentration index (FICI) [7]: > 0.5
COc1cc(/C=C/C(=O)c2ccc(OC)c(OC)c2OC)cc(OC)c1,,inactive,,,,,,,
CN(C)CCOc1ccc(C(=O)/C=C/c2ccc(Oc3ccccc3)cc2)cc1,97.5,inactive,,43.4,99.1,9,68.8,,Activity (Staphylococcus aureus [11]): Active; FICI [12]: 0.26; fractional inhibitory concentration index (FICI) [13]: 0.38; Activity (Staphylococcus aureus [14]): Active
COc1ccc(OC)c(/C=C/C(=O)c2ccc(O)cc2)c1,82.7,inactive,inactive,23.3,91,15,56.6,inactive,fractional inhibitory concentration index (FICI) [15]: 0.25; fractional inhibitory concentration index (FICI) [16]: 0.25
CN(C)CCOc1ccc(C(=O)/C=C/c2ccc(C#N)cc2)cc1,,inactive,,,,,,,
COc1ccc(/C=C/C(=O)c2ccccc2OC)c(OC)c1,,inactive,,,,,,,
COc1cc(O)cc(C)c1/C=C/C(=O)c1ccc(O)cc1,84.3,inactive,inactive,36.6,91.7,13.4,63.7,inactive,inhibition [17]: Dose-dependent effect; FICI [18]: 0.25; inhibition (Escherichia coli [19]): inactive; inhibition [20]: Dose-dependent effect; fractional inhibitory concentration index (FICI) [15]: 0.25
COc1ccc(C(=O)/C=C/c2cccc(N(C)C)c2)c(OC)c1OC,,inactive,,,,,,,
CN(C)CCOc1ccc(C(=O)/C=C/c2ccc(N(C)C)cc2)cc1,97.4,inactive,inactive,48,98.7,7.7,96.5,inactive,fractional inhibitory concentration index (FICI) [15]: 0.5; fractional inhibitory concentration index (FICI) [7]: inactive
C[C@@H]1O[C@@H](Oc2c(-c3ccc(O)cc3)oc3cc(O)cc(O)c3c2=O)[C@H](OC(=O)/C=C/c2ccc(O)cc2)[C@H](O)[C@H]1OC(=O)/C=C/c1ccc(O)cc1,,inactive,,,,,,,
CN(C)CCOc1ccc(C(=O)/C=C/c2cccc(F)c2)cc1,,inactive,,,,,,,
C=CCOc1ccccc1C(=O)/C=C/c1ccc(OCC(=O)O)cc1,79.9,inactive,inactive,14.7,87.1,16.9,46.2,inactive,inhibition [17]: Dose-dependent effect; FICI [18]: 0.25; inhibition [20]: Dose-dependent effect; fractional inhibitory concentration index (FICI) [21]: 0.25
COc1ccc(CCN(C)CCCC(C#N)(c2ccc(OC)c(OC)c2)C(C)C)cc1OC (centres undefined),,inactive,,,,,,,
COc1cc(/C=C/C(=O)c2cccc(OC(=O)c3ccccc3)c2)cc(OC)c1,,inactive,,,,,,,
COC(=O)[C@H]1[C@H]2C[C@@H]3c4[nH]c5cc(OC)ccc5c4CCN3C[C@H]2C[C@@H](OC(=O)c2cc(OC)c(OC)c(OC)c2)[C@@H]1OC [RESERPINE],71.8,,,30,,8.2,48.1,,FICI [12]: 0.25; FICI [18]: 0.25
COc1ccc(/C=C/C(=O)c2ccc(O)cc2)c(OC)c1,62.7,inactive,inactive,17.3,89.6,29.1,24.1,inactive,FICI [12]: 0.25; fractional inhibitory concentration index (FICI) [16]: 0.25
COc1ccc(C(=O)/C=C/c2cccc(OCCN(C)C)c2)c(OC)c1OC,,inactive,,,,,,,inhibition (Escherichia coli [19]): Active
COc1cccc(/C=C/C(=O)c2ccc(O)cc2)c1OC,73.3,inactive,inactive,11.7,90.8,24.3,38,inactive,FICI [12]: 0.25; fractional inhibitory concentration index (FICI) [16]: 0.25
COc1cc(OC)c(/C=C/C(=O)c2ccc(O)cc2)c(OC)c1,,inactive,,,,,,,
